Measurements from ChEMBL document CHEMBL1145780, “Evaluation of the first cytostatically active 1-aza-9-oxafluorenes as novel selective CDK1 inhibitors with P-glycoprotein modulating properties” (J Med Chem, 2003).
pIC50: −log10 of the molar value.

Key:
[1] = target: Cyclin-dependent kinase 5/CDK5 activator 1 (Homo sapiens) (UniProt Q00535+Q15078); assay: Inhibition of Cyclin-dependent kinase 5 (CDK5) at 10 uM; type: protein-complex assay
Procedure, shortened: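 Recombinant GST-tagged mammalian CDK5 and p25 mixed in equal amounts and purified. Assayed in the same homogenization buffer as CDK1/cyclin B (Mops pH 7.2, Mg2+, EGTA, DTT, phosphatase inhibitors) at 30 °C with 15 μM final ATP for 10 min. Phosphate incorporation measured with blanks subtracted. Percent inhibition at 10 μM test concentration, mean of two determinations.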

IGROV-1 = assay: Inhibition of ovarian cancer IGROVI cell proliferation; type: functional; settings: Homo sapiens
Procedure, shortened: (§1)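 NCI in vitro antitumour screen across 60 human tumour cell lines, run as a sulforhodamine B protein cytotoxicity assay. Values are log GI50, mean of two determinations. The panel mean-graph midpoint (MG_MID) summarises all 60 lines, and the ovarian IGROV1 line is reported individually.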

[2] = target: Cyclin-dependent kinase 1/cyclin B (Homo sapiens, UniProt P06493+P14635+Q8WWL7+O95067); assay: Inhibition of Cyclin-dependent kinase 1-cyclin B from M phase starfish (Marthasterias glacialis) oocytes (inactive); type: cell-based, Asteroidea; settings: oocyte
Sequence of Cyclin-dependent kinase 1/cyclin B (Homo sapiens, UniProt P06493+P14635+Q8WWL7+O95067) (P06493 whole entry): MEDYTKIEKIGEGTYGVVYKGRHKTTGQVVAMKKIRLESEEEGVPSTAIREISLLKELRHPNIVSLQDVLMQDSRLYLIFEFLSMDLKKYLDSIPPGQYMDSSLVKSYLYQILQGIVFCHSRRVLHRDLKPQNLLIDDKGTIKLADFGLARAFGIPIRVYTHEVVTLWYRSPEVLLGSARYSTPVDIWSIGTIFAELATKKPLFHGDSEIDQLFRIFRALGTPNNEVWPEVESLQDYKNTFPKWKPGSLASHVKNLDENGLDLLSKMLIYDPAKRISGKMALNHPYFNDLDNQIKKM
Sequence of Cyclin-dependent kinase 1/cyclin B (Homo sapiens, UniProt P06493+P14635+Q8WWL7+O95067) (P14635 whole entry): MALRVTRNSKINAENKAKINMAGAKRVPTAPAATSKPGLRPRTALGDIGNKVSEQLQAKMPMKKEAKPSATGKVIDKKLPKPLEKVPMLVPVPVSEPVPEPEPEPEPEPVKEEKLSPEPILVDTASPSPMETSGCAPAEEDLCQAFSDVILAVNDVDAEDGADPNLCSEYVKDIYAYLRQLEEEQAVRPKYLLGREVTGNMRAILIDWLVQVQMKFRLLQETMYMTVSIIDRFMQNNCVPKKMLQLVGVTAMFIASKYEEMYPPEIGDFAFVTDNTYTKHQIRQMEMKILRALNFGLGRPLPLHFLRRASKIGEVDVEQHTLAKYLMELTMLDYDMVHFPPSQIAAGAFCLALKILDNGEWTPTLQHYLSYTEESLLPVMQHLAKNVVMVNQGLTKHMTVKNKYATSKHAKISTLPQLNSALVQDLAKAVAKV
Sequence of Cyclin-dependent kinase 1/cyclin B (Homo sapiens, UniProt P06493+P14635+Q8WWL7+O95067) (Q8WWL7 whole entry): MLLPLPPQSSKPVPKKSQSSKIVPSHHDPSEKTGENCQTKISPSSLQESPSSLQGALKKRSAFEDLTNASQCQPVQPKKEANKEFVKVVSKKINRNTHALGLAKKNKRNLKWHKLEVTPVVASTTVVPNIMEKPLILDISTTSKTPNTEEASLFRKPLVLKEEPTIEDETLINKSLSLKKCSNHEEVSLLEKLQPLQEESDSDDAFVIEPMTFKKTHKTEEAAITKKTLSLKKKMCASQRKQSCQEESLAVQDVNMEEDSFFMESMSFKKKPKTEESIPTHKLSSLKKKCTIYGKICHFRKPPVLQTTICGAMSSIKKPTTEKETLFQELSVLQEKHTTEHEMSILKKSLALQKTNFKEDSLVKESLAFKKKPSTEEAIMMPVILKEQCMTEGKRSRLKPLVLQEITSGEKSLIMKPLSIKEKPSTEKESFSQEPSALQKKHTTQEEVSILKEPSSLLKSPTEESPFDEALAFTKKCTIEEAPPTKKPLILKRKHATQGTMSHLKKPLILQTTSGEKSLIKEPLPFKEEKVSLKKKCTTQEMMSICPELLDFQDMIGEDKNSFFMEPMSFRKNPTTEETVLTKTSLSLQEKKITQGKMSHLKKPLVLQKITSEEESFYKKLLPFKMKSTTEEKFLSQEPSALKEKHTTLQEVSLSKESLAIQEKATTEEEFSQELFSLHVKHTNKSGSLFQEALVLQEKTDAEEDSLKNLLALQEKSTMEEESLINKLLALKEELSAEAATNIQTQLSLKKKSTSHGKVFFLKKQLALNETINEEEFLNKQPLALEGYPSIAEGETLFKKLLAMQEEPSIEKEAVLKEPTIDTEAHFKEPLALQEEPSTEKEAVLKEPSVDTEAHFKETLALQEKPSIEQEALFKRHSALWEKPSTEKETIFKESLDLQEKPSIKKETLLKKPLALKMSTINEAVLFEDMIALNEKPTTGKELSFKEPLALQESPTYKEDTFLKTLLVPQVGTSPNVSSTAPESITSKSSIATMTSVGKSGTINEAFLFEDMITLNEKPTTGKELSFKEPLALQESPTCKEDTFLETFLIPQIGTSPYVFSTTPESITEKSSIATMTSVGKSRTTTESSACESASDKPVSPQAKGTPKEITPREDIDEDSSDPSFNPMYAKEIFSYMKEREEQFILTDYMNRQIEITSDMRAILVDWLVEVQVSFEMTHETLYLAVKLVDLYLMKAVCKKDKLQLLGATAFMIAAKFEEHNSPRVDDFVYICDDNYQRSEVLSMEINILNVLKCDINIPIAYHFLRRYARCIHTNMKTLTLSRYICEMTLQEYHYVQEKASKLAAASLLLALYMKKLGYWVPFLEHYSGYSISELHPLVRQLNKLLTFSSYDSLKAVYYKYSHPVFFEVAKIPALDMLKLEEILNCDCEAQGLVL
Sequence of Cyclin-dependent kinase 1/cyclin B (Homo sapiens, UniProt P06493+P14635+Q8WWL7+O95067) (O95067 whole entry): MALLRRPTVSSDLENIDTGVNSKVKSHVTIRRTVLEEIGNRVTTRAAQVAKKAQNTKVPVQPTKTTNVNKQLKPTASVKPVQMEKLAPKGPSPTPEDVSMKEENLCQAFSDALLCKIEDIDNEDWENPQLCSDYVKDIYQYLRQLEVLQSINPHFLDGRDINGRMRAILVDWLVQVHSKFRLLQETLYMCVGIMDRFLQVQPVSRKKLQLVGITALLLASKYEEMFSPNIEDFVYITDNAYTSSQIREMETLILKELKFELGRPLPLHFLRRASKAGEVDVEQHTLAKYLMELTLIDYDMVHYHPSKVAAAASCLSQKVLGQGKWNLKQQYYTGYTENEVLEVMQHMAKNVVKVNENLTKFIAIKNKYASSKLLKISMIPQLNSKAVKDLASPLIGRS

Tumor Cell line = assay: Cytostatic activity in performed screen of NCI 60 cell lines, mean graph midpoint; type: functional; settings: Homo sapiens; procedure, shortened: as §1
[3] = target: T1, ATP-dependent translocase ABCB1 (Homo sapiens, UniProt P08183); assay: Inhibition of P-glycoprotein, MDR-1, expressed in mouse T-cell lymphoma cell line at 70 uM; type: functional, cell-based
T1 sequence (P08183 whole entry): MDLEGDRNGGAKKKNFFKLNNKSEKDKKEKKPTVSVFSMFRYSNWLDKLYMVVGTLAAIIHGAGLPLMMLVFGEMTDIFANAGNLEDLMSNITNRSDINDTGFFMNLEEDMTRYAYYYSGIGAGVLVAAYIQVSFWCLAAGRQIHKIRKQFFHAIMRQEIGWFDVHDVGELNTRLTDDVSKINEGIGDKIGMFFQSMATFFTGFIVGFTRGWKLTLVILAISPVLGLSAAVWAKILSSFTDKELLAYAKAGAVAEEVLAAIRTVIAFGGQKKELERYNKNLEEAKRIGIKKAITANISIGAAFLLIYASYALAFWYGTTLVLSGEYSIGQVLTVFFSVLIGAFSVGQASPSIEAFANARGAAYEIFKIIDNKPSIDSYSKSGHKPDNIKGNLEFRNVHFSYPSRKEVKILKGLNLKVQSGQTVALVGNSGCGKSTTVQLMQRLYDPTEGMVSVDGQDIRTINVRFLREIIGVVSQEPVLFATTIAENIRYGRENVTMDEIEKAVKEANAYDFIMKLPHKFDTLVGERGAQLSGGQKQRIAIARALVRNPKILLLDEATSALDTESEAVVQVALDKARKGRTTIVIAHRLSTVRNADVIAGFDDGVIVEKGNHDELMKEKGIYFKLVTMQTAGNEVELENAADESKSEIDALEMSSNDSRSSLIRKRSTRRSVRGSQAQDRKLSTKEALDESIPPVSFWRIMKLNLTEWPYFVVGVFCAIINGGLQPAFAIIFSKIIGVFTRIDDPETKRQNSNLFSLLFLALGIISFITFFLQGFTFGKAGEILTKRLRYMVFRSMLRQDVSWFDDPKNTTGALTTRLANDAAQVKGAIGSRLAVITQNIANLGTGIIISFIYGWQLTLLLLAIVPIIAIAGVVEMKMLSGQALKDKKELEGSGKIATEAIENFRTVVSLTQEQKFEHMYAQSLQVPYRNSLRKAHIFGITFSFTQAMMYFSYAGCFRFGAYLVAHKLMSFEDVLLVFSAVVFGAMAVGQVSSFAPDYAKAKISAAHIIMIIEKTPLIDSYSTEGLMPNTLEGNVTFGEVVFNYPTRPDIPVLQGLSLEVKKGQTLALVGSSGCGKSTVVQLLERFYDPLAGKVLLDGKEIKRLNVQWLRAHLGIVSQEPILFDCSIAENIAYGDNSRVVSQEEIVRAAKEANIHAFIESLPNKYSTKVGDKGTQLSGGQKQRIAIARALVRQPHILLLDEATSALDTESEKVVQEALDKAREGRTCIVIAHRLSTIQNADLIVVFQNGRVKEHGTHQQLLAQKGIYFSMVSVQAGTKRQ
Procedure, shortened: (§2)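 Rhodamine 123 uptake in L5178Y mouse T-cell lymphoma parental cells and the L5178YvMDR subline transfected with human MDR-1, at 2 × 10⁶ cells/mL in serum-free McCoy's 5A. Cells were preincubated with compound at room temperature, then given 5.2 μM rhodamine 123 (final) for 20 min at 37 °C and washed twice in PBS. Fluorescence of 1 × 10⁴ cells was read by flow cytometry. R = (MDR treated/untreated)/(parental treated/untreated), mean of two determinations.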

[4] = target: T1, ATP-dependent translocase ABCB1; assay: Inhibition of membrane efflux pump P-glycoprotein at 7 uM; type: functional; procedure, shortened: as §2
[5] = target: Cyclin-dependent kinase 1/cyclin B (Homo sapiens, UniProt O95067+P06493+P14635+Q8WWL7); assay: Inhibition of Cyclin-dependent kinase 1-cyclin B from M phase starfish (Marthasterias glacialis) oocytes; type: cell-based, Asteroidea, Oocyte
Sequence of Cyclin-dependent kinase 1/cyclin B (Homo sapiens, UniProt O95067+P06493+P14635+Q8WWL7) (P06493 whole entry): as the sequence (P06493 whole entry) above
Sequence of Cyclin-dependent kinase 1/cyclin B (Homo sapiens, UniProt O95067+P06493+P14635+Q8WWL7) (P14635 whole entry): as the sequence (P14635 whole entry) above
Sequence of Cyclin-dependent kinase 1/cyclin B (Homo sapiens, UniProt O95067+P06493+P14635+Q8WWL7) (Q8WWL7 whole entry): as the sequence (Q8WWL7 whole entry) above
Sequence of Cyclin-dependent kinase 1/cyclin B (Homo sapiens, UniProt O95067+P06493+P14635+Q8WWL7) (O95067 whole entry): as the sequence (O95067 whole entry) above

Sequence of Cyclin-dependent kinase 5/CDK5 activator 1 (Homo sapiens) (Q00535 whole entry): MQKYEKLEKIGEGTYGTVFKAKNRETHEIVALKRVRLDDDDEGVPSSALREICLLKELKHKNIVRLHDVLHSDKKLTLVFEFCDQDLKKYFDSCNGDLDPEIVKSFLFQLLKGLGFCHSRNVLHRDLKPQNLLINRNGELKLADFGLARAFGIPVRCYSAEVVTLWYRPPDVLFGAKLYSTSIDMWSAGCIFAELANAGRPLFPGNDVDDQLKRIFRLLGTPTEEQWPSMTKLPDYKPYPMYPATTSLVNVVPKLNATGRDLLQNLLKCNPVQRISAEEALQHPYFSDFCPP
Sequence of Cyclin-dependent kinase 5/CDK5 activator 1 (Homo sapiens) (Q15078 99-307 partner limits assumed): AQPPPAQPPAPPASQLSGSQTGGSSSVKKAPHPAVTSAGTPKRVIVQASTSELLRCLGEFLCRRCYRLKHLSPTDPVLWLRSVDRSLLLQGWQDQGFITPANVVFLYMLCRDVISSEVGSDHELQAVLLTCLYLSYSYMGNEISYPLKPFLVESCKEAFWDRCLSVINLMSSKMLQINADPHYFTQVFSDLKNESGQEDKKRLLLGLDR

## CC(=O)c1cnc2oc3ccc(O)cc3c2c1C
[1]
  inhibition: 10%
IGROV-1
  GI50: > 100 µM
[2]
  IC50: Not Active
Tumor Cell line
  GI50: > 100 µM

## CCOC(=O)c1cnc2oc3ccc(O)cc3c2c1-c1ccccc1
[3]
  Inhibitory activity ratio: 9.14
[1]
  inhibition: 6%
IGROV-1
  GI50: 2.51 µM
[4]
  Inhibitory activity ratio: 9.5
Tumor Cell line
  GI50: 31.6 µM
[5]
  pIC50: 4.54

## CC(=O)c1cnc2oc3ccc(O)cc3c2c1-c1ccccc1
[3]
  Inhibitory activity ratio: 6.74
[1]
  inhibition: 15%
IGROV-1
  GI50: 5.01 µM
[4]
  Inhibitory activity ratio: 1.26
Tumor Cell line
  GI50: 31.6 µM
[5]
  pIC50: 5.38

## CCOC(=O)c1cnc2oc3ccc(O)cc3c2c1C
[3]
  Inhibitory activity ratio: 4.77
[1]
  inhibition: 3%
IGROV-1
  GI50: 79.4 µM
[4]
  Inhibitory activity ratio: 1.18
[2]
  IC50: Not Active
Tumor Cell line
  GI50: 79.4 µM

## CCOC(=O)c1cnc2oc3ccc(OC(C)=O)cc3c2c1-c1ccccc1
IGROV-1
  GI50: > 100 µM
